Common to all, as to type: functional
Test [1] is described as follows: Antiproliferative activity against human HREC cells after 48 hrs by alamar blue based fluorescence assay. The gist of the method: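 Human retinal microvascular endothelial cells at passages 5–8, 2,500 per well, rested 24 h, then given test compound (0.5 nM–500 µM) for 48 h. Proliferation was read by alamarBlue 4 h after addition (ex 560, em 590 nm) and dose-response fitted against DMSO control. GI50 <100 µM was recorded only if ≥50% reduction occurred at the highest concentration.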
For orientation: The colour change of resazurin is a common sign of viable cells or microbes.

The subject of the next test is HUVEC. The experiment in a line: Antiproliferative activity against human HUVEC cells after 48 hrs by alamar blue based fluorescence assay. The gist of the method: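 HUVECs, passages 5–8, cultured in EGM-2 (EBM plus growth-factor bullet kit, 2% FBS). 2,500 cells were seeded 24 h, then incubated 48 h with compound at 0.5 nM–500 µM. alamarBlue was added and fluorescence read 4 h later at 560/590 nm; curves were fitted versus DMSO. GI50 <100 µM was listed only for ≥50% reduction at the top dose.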

The nature of test [2]: Antiproliferative activity against human 92-1 cells after 48 hrs by alamar blue based fluorescence assay.
For a further test, the system named is Y79. Description: Antiproliferative activity against human Y79 cells after 48 hrs by alamar blue based fluorescence assay. The settings on record: Y79, 48 h.
The next test relates to ARPE-19. Description: Antiproliferative activity against human ARPE19 cells after 48 hrs by alamar blue based fluorescence assay. Particulars: ARPE-19, 48 h. Put shortly: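 ARPE19 cells grown in Ham's F-10 with 10% FBS and 1% pen-strep; 2,500 cells/well settled 24 h, then 48 h compound treatment over 0.5 nM–500 µM. alamarBlue fluorescence (560/590 nm) was read after 4 h; curves were fitted relative to DMSO. GI50 <100 µM was reported only where the highest concentration cut cell number by ≥50%.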

SMILES strings stand for the structures.

Usually GI50 stands for the concentration giving 50% growth inhibition. Lower therefore signals greater sensitivity of the cells. Regarding `COc1ccc(CC2COc3cc(OC)c(OC)c(OC)c3C2=O)cc1NC(=O)[C@H](Cc1ccc(OCCCC(=O)NCCCOc2ccc(C(=O)c3ccc(OCc4cn(CCOCCOCCOCCNC(=O)CCCC[C@@H]5SC[C@@H]6NC(=O)N[C@@H]65)nn4)cc3)cc2)cc1)NC(=O)OC(C)(C)C` (stereo not given in full), the GI50 in test [1] was 42 µM; with HUVEC it was greater than 100 µM; in test [2], greater than 100 µM; with Y79, greater than 100 µM; in the test on ARPE-19, greater than 100 µM.

In the case of `COc1ccc(CC2COc3cc(OCCCC(=O)NCCCOc4ccc(C(=O)c5ccc(OCc6cn(CCOCCOCCOCCNC(=O)CCCC[C@@H]7SC[C@@H]8NC(=O)N[C@@H]87)nn6)cc5)cc4)c(OC)c(OC)c3C2=O)cc1OC(=O)[C@H](Cc1ccccc1)NC(=O)OC(C)(C)C` (stereo not given in full), the GI50 in test [1] was 44 µM; with HUVEC, greater than 100 µM; in test [2], greater than 100 µM; in the test with Y79 it was greater than 100 µM; in the test on ARPE-19 it was greater than 100 µM.

`COc1ccc(CC2COc3cc(OC)c(OC)c(OC)c3C2=O)cc1OC(=O)[C@H](Cc1ccc(OCC(=O)NCCCOc2ccc(C(=O)c3ccc(OCc4cn(CCOCCOCCOCCNC(=O)CCCC[C@@H]5SC[C@@H]6NC(=O)N[C@@H]65)nn4)cc3)cc2)cc1)NC(=O)OC(C)(C)C` (stereo not given in full): the GI50 was 0.21 µM in test [1]; 0.44 µM in the test on HUVEC; greater than 100 µM in test [2]; greater than 100 µM in the test on Y79; greater than 100 µM in the test on ARPE-19.

Turning to `COc1ccc(CC2COc3cc(OC)c(OC)c(OC)c3C2=O)cc1OCC(=O)NCCCOc1ccc(C(=O)c2ccc(OCc3cn(CCOCCOCCOCCNC(=O)CCCC[C@@H]4SC[C@@H]5NC(=O)N[C@@H]54)nn3)cc2)cc1` (stereo not given in full), the GI50 in test [1] is 0.072 µM; with HUVEC, greater than 100 µM; in test [2], greater than 100 µM; in the test on Y79, greater than 100 µM; in the test on ARPE-19, greater than 100 µM.

Consider `COc1ccc(CC2COc3cc(OC)c(OC)c(OC)c3C2=O)cc1NC(=O)[C@H](Cc1ccc(OCCCC(=O)O)cc1)NC(=O)OC(C)(C)C` (stereo not given in full), for which the GI50 in test [1] is 0.0079 µM; in the test with HUVEC, 22 µM; in test [2], greater than 100 µM; with Y79, greater than 100 µM; with ARPE-19, greater than 100 µM.

Turning to `COc1ccc(CC2COc3cc(OC)c(OC)c(OC)c3C2=O)cc1OC(=O)[C@H](Cc1ccc(OCC(=O)O)cc1)NC(=O)OC(C)(C)C` (stereo not given in full), the GI50 is 0.047 µM in test [1]; 0.012 µM in the test with HUVEC; greater than 100 µM in test [2]; greater than 100 µM in the test with Y79; greater than 100 µM in the test on ARPE-19.

Values taken from ChEMBL document CHEMBL4425191, “Design, synthesis and biological evaluation of photoaffinity probes of antiangiogenic homoisoflavonoids” (2016).
